This test deals with Mus musculus. Briefly: Percent of mice (n=8) protected against seizures induced by a maximal electroshock (50mA,0.2s) after 30 mg/kg compound was injected intraperitoneally. It counts as functional. The conditions noted are these: route intraperitoneal. The procedure, abridged: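 Mice, n = 8 per group, received 30mg/kg ip 3h before a maximal electroshock (50mA, 0.2s). The read-out was the percentage of animals protected against the induced seizures.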
In general terms: In the maximal electroshock model the usual endpoint is tonic extension of the hind limbs.
The compound `NS(=O)(=O)c1ccc2c(c1)CC(NC(=O)c1c(F)c(F)cc(F)c1F)C2` (centres undefined) showed a Protected mice of 13%.
The figure for `COc1ccc(Cl)cc1C(=O)NC1Cc2ccc(S(N)(=O)=O)cc2C1.O` (centres undefined) is 38%; for `NS(=O)(=O)c1ccc2c(c1)CC(NC(=O)c1c(F)c(F)c(F)c(F)c1F)C2` (centres undefined) it is 38%.
As for `CC(=O)NC1Cc2ccc(S(=O)(=O)O)cc2C1.O` (centres undefined), the figure is 0%; as for `Cl.NC1Cc2ccc(S(N)(=O)=O)cc2C1` (centres undefined), 0%; as for `NC1Cc2ccc(S(=O)(=O)O)cc2C1` (centres undefined), 0%.
The figure for `NS(=O)(=O)c1ccc2c(c1)CC(NC(=O)c1ccc(Cl)cc1)C2` (centres undefined) is 31%; for `CC(=O)/N=c1/sc(S(N)(=O)=O)nn1C` [METHAZOLAMIDE] it is 100%.
In turn, `CC(=O)NC1Cc2ccc(S(N)(=O)=O)cc2C1` (centres undefined) yielded a Protected mice of 38%.

The values above are taken from ChEMBL document CHEMBL1138647, “Carbonic anhydrase inhibitors. Design of anticonvulsant sulfonamides incorporating indane moieties” (Bioorg Med Chem Lett, 2004).
